Screening data from PubChem BioAssay.
RGS4 pot – RGS4 potentiators or activators, primary screen, cell-based, HEK293 M3R inducible RGS4, calcium flux | carbachol calcium flux Fluo4; stronger effect = lower value | actives 0.92% (n = 310,000) | B-score at 10 µM;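 active = B-score of the integrated calcium signal more than 4 SD below the library mean, with starting fluorescence not abnormally high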;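 note: negative B-score means reduced calcium response which marks RGS4 activation or potentiation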
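System: HEK293 FlpIn-TREx cells, stable M3R, doxycycline-inducible RGS4. Timing: overnight RGS4 induction, 30 min dye load 37 °C, 20 min compound RT. Also added: carbachol, ECmax concentration. Measured by: Fluo4 fluorescence kinetic imaging of calcium. Evaluation: integrated calcium ratio converted to B score.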
MrgX1 antagonist – antagonists of human MrgX1 receptor, primary screen, HEK293 cells, Fluo-4 calcium flux. BAM8-22 antagonism; stronger effect = lower value. B-score at 10 µM. actives 1.3% (n = 310,000);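 active = calcium-response B-score plate-corrected more than 3 library SD below zero, starting fluorescence within 5 deviations, no agonist response on first addition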;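 note: peak minus trough fluorescence over baseline after final BAM8-22 challenge near maximal dose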
Target sequence (Q96LB2 whole entry, looked up): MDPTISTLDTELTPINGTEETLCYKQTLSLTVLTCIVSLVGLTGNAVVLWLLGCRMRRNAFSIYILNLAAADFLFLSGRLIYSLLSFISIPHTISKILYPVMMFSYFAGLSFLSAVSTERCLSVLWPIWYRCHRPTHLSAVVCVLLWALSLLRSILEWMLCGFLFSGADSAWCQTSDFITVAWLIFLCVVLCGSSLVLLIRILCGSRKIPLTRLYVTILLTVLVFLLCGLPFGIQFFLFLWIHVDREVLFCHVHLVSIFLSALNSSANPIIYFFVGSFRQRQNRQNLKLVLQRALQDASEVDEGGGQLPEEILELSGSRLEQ
MrgX1 ag – agonists of human MrgX1 receptor, primary screen, HEK293 cells, Fluo-4 calcium flux; Mas-related G-protein coupled receptor member X1 (Homo sapiens), Q96LB2; Fluo-4 calcium fluorescence, agonist mode; stronger effect = higher value; B-score at 10 µM; actives 0.44% (n = 310,000);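 active = calcium response B-score plate-corrected fluorescence ratio at least 3 library SD, with starting fluorescence B-score inside 5 SD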
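Assay system: stable human MrgX1 HEK293 cell line. Quantity: 15,000 cells per well. Schedule: cells plated overnight, dye loaded 0.5 h 37 °C, 0.5 h room temperature. Detection: Fluo-4 NW calcium-flux fluorescence, kinetic read. Read-out basis: peak-minus-minimum fluorescence over baseline, converted to B scores. Control set: positive and negative control wells on each plate.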
MrgX1 allo act – positive allosteric modulators of MrgX1, primary screen, HEK293 cells, Fluo-4 calcium flux. FDSS; stronger effect = higher value. B-score at 10 µM. actives 0.63% (n = 310,000);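 active = plate-corrected calcium response at least 3 library SD above typical, normal starting fluorescence, not activating the receptor alone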;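 note: compound read alongside a low EC10 to EC30 dose of BAM8-22 agonist; peak minus trough fluorescence over baseline measured at the second addition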
RGS4 inh – RGS4 inhibitors, primary screen, cell-based, HEK293 M3R inducible RGS4, calcium flux. Regulator of G-protein signaling 4 (Homo sapiens), P49798. Fluo-4 calcium flux; stronger effect = higher value; triggered by carbachol at its EC20. B-score at 10 µM. actives 0.45% (n = 310,000). AID 463165, 2010;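 active = B-score, a plate-corrected calcium signal, over three deviations above library mean, with baseline fluorescence within five deviations of library mean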;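 note: RGS4 expression induced by doxycycline in cells with stable M3 receptor; B-score is computed from the integrated fluorescence ratio over baseline after carbachol; higher B-score means a larger calcium signal and so more RGS4 inhibition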
Target sequence (P49798 whole entry, looked up): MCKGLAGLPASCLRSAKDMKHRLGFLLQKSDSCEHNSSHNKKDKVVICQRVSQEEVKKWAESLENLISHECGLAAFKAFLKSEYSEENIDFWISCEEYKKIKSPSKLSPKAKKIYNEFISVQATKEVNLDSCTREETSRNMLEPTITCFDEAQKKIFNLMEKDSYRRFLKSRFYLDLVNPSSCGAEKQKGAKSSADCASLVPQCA
MrgX1 ag reconf – MrgX1 receptor agonists, duplicate retest, confirmation, HEK293 cells, Fluo-4 calcium flux; actives 78% (n = 600); Fluo-4 calcium fluorescence, FDSS; activation, % at 10 µM; AID 602412, 2012; shares compounds with MrgX1 ag;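 active = calcium signal rise, corrected for plate position, at least 3 library SD high, with starting brightness within 5 such deviations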
HEK293 Ca flux – nonspecific calcium signal in parental HEK293, confirmation, counter-screen for MrgX1 antagonist project, parental HEK293 cells, Fluo-4 calcium flux; shares compounds with MrgX1 antagonist; Fluo-4 calcium fluorescence, FDSS; fluorescence ratio F(max-min)/F0 at 10 µM; actives 2% (n = 4,000); AID 624111, 2012;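 active = duplicate-averaged calcium fluorescence ratio at least three times the standard deviation of buffer wells, a nonspecific response in parental cells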
HEK293 Ca counter – calcium response in parental HEK293 cells, primary screen, counter-screen for MrgX1 allosteric activator project, cell-based, Fluo-4 calcium flux, duplicate; shares compounds with MrgX1 antagonist; Fluo-4 fluorescence ratio; stronger effect = higher value; fluorescence ratio F(max-min)/F0 at 10 µM; actives 0.4% (n = 4,000);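 active = calcium fluorescence ratio, averaged over duplicates, at least 3 SD of the buffer-well ratio, meaning a nonspecific response in receptor-free cells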;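 note: untransfected parental HEK293 lacking MrgX1 used as counterscreen for MrgX1 allosteric activators; fluorescence change taken during the second addition on a kinetic imager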
HEK293 Ca cntr2 – calcium response in parental HEK293 cells, primary screen, counter-screen for MrgX1 agonist project, cell-based, Fluo-4 calcium flux, duplicate, agonist mode. Fluo-4 calcium fluorescence (FDSS); stronger effect = higher value. actives 8.7% (n = 4,000). shares compounds with MrgX1 antagonist. fluorescence ratio F(max-min)/F0 at 10 µM;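 active = calcium fluorescence ratio at least three times the spread of buffer wells, meaning a non-specific response in parental cells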
A number is an active result. Sampled rows, rich in hits. Any-hit rate of the full collection: about 3.5%.

How did O=C(NCCO)C(=O)Nc1cc2c3c(c1)CC(=O)N3CCC2 do in these assays?
RGS4 pot: inactive; MrgX1 antagonist: inactive; MrgX1 ag: inactive; MrgX1 allo act: inactive; RGS4 inh: inactive

Results for CCCCc1ncc(CN2CCC(CC3CCCCO3)(C(=O)OCC)CC2)[nH]1 (configuration not stated) ?
RGS4 pot: inactive; MrgX1 antagonist: inactive; MrgX1 ag: inactive; MrgX1 allo act: inactive; RGS4 inh: inactive

How did C=CCSC(=S)NC1CCS(=O)(=O)C1 (configuration not stated) do in these assays?
RGS4 pot: inactive; MrgX1 antagonist: inactive; MrgX1 ag: 31; MrgX1 allo act: inactive; RGS4 inh: inactive; MrgX1 ag reconf: inactive; HEK293 Ca flux: inactive; HEK293 Ca counter: inactive; HEK293 Ca cntr2: inactive

Results for CCOCCCNS(=O)(=O)c1ccc(NC(=O)C2CC(=O)N(c3ccc(C)cc3)C2)cc1 (configuration not stated) ?
RGS4 pot: inactive; MrgX1 antagonist: inactive; MrgX1 ag: inactive; MrgX1 allo act: inactive; RGS4 inh: inactive

What do the screens show for `Cc1cc(C)nc(/N=C(\N)Nc2cccc(OCc3ccccc3)c2)n1`?
RGS4 pot: inactive; MrgX1 antagonist: inactive; MrgX1 ag: 153; MrgX1 allo act: inactive; RGS4 inh: inactive; MrgX1 ag reconf: 523%; HEK293 Ca flux: inactive; HEK293 Ca counter: inactive; HEK293 Ca cntr2: 100

How did CCOC(=O)Nc1ccc2c(c1)N(C(=O)N(CC)CC)c1ccccc1CC2 do in these assays?
RGS4 pot: inactive; MrgX1 antagonist: inactive; MrgX1 ag: 38; MrgX1 allo act: inactive; RGS4 inh: inactive; MrgX1 ag reconf: 161%; HEK293 Ca flux: inactive; HEK293 Ca counter: inactive; HEK293 Ca cntr2: 47

What do the screens show for `O=C(Nc1cccc(-c2nc3ccccc3s2)c1)c1cc(=O)c2ccccc2o1`?
RGS4 pot: inactive; MrgX1 antagonist: inactive; MrgX1 ag: inactive; MrgX1 allo act: inactive; RGS4 inh: inactive

How did COc1ccc(OCC(=O)Nc2ccccc2N2CCN(C)CC2)cc1 do in these assays?
RGS4 pot: inactive; MrgX1 antagonist: inactive; MrgX1 ag: inactive; MrgX1 allo act: inactive; RGS4 inh: inactive

How did CN(C)S(=O)(=O)c1cccc(-n2sc3ccccc3c2=O)c1 do in these assays?
MrgX1 antagonist: inactive; MrgX1 ag: 36.7; MrgX1 allo act: inactive; MrgX1 ag reconf: 225.1%; HEK293 Ca flux: inactive; HEK293 Ca counter: inactive; HEK293 Ca cntr2: 49.7

How did COc1ccccc1N1CCN(C2CCCN(C(=O)c3cc(C4CC4)on3)C2)CC1 (configuration not stated) do in these assays?
RGS4 pot: inactive; MrgX1 antagonist: inactive; MrgX1 ag: inactive; MrgX1 allo act: inactive; RGS4 inh: inactive

How did O=C(Nc1nnc(-c2ccccn2)o1)c1cccc(Br)c1 do in these assays?
RGS4 pot: inactive; MrgX1 antagonist: inactive; MrgX1 ag: 29; MrgX1 allo act: inactive; RGS4 inh: inactive; MrgX1 ag reconf: 111%; HEK293 Ca flux: inactive; HEK293 Ca counter: inactive; HEK293 Ca cntr2: inactive

What do the screens show for `CCCCCCCC1CC(CSC(=N)N)OC1=O` (configuration not stated)?
RGS4 pot: inactive; MrgX1 antagonist: inactive; MrgX1 ag: 41; MrgX1 allo act: inactive; RGS4 inh: inactive; MrgX1 ag reconf: 164%; HEK293 Ca flux: inactive; HEK293 Ca counter: inactive; HEK293 Ca cntr2: inactive

What do the screens show for `COc1cccc(C(=O)Nc2cc(-c3cn4cccnc4n3)ccc2C)c1`?
RGS4 pot: inactive; MrgX1 antagonist: inactive; MrgX1 ag: inactive; MrgX1 allo act: inactive; RGS4 inh: inactive

What do the screens show for `Cc1cc(CSC(=N)N)c(CSC(=N)N)cc1C`?
RGS4 pot: inactive; MrgX1 antagonist: inactive; MrgX1 ag: 91; MrgX1 allo act: inactive; RGS4 inh: inactive; MrgX1 ag reconf: 246%; HEK293 Ca flux: inactive; HEK293 Ca counter: inactive; HEK293 Ca cntr2: inactive

How did CCOc1ccc(-n2ccnc(SCC(=O)NCCc3ccccc3)c2=O)cc1 do in these assays?
RGS4 pot: inactive; MrgX1 antagonist: inactive; MrgX1 ag: inactive; MrgX1 allo act: inactive; RGS4 inh: inactive

How did COc1ccccc1C(=O)NNC(=S)NC(=O)c1cccs1 do in these assays?
RGS4 pot: inactive; MrgX1 antagonist: inactive; MrgX1 ag: 80; MrgX1 allo act: inactive; RGS4 inh: inactive; MrgX1 ag reconf: 476%; HEK293 Ca flux: inactive; HEK293 Ca counter: inactive; HEK293 Ca cntr2: 111

Results for CC1(c2ccccc2)NC(=O)N(CC(=O)Nc2ccc3c(c2)OCO3)C1=O (configuration not stated) ?
RGS4 pot: inactive; MrgX1 antagonist: inactive; MrgX1 ag: inactive; MrgX1 allo act: inactive; RGS4 inh: inactive

What do the screens show for `Cc1[nH]n(-c2ccccc2)c(=O)c1C(=O)c1ccc(Cl)cc1`?
RGS4 pot: inactive; MrgX1 antagonist: inactive; MrgX1 ag: 37.2; MrgX1 allo act: inactive; RGS4 inh: inactive; MrgX1 ag reconf: 116.5%; HEK293 Ca flux: inactive; HEK293 Ca counter: inactive; HEK293 Ca cntr2: inactive

How did N#Cc1c(N)n(-c2ccccc2)c(=O)c2cc([N+](=O)[O-])ccc12 do in these assays?
RGS4 pot: inactive; MrgX1 antagonist: inactive; MrgX1 ag: inactive; MrgX1 allo act: inactive; RGS4 inh: inactive

Results for O=C(CCN1CCC(c2ccccc2)C1)c1ccc2c(c1)OCCO2 (configuration not stated) ?
RGS4 pot: inactive; MrgX1 antagonist: inactive; MrgX1 ag: 36; MrgX1 allo act: inactive; RGS4 inh: inactive; MrgX1 ag reconf: inactive; HEK293 Ca flux: inactive; HEK293 Ca counter: inactive; HEK293 Ca cntr2: inactive

Results for O=c1oc(-c2ccccc2Cl)nc2ccsc12 ?
RGS4 pot: inactive; MrgX1 antagonist: inactive; MrgX1 ag: 51; MrgX1 allo act: inactive; RGS4 inh: inactive; MrgX1 ag reconf: 210%; HEK293 Ca flux: inactive; HEK293 Ca counter: inactive; HEK293 Ca cntr2: 60

How did COc1ccc2c(c1)CC/C(=C\Nc1ccc3c(c1)OCO3)C2=O do in these assays?
RGS4 pot: inactive; MrgX1 antagonist: inactive; MrgX1 ag: 27; MrgX1 allo act: inactive; RGS4 inh: inactive; MrgX1 ag reconf: inactive; HEK293 Ca flux: inactive; HEK293 Ca counter: inactive; HEK293 Ca cntr2: inactive

How did CCOC(=O)C(Cc1cc(C(C)=O)ccc1OC(C)C)C(=O)OCC do in these assays?
RGS4 pot: inactive; MrgX1 antagonist: inactive; MrgX1 ag: inactive; MrgX1 allo act: inactive; RGS4 inh: inactive
